From ChEMBL document CHEMBL4118251 (J Med Chem, 2018)

What was measured:
[1] = molecular target: T1, Gastric inhibitory polypeptide receptor (Homo sapiens, UniProt P48546); experiment: Agonist activity at human GIP receptor expressed in HEK293 cells assessed as cAMP accumulation after 30 mins by HTRF assay; format: functional, cell-based
T1 sequence (P48546 whole entry): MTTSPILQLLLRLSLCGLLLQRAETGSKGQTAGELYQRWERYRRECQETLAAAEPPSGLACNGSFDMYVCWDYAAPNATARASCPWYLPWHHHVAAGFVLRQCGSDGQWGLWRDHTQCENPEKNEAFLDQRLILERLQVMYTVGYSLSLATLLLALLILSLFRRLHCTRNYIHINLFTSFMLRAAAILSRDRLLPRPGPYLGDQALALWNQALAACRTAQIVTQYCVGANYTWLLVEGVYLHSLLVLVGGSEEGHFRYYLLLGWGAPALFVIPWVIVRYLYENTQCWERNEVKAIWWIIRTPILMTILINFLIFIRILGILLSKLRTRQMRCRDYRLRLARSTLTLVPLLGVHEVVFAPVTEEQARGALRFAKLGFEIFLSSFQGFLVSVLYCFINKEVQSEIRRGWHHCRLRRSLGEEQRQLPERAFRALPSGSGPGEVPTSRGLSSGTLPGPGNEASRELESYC

[2] = molecular target: Glucagon-like peptide 1 receptor (Homo sapiens, UniProt P43220); experiment: Agonist activity at human GLP1R expressed in HEK293 cells assessed as cAMP accumulation after 30 mins by HTRF assay; format: functional, cell-based
[3] = molecular target: Glucagon receptor (Homo sapiens, UniProt P47871); experiment: Agonist activity at human glucagon receptor expressed in HEK293 cells assessed as cAMP accumulation after 30 mins by HTRF assay; format: functional, cell-based
[4] = Agonist activity at monkey GIP receptor expressed in HEK293 cells assessed as cAMP accumulation after 30 mins by HTRF assay; format: cell-based, Macaca mulatta
Procedure, shortened: (§1)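 HEK293 lines stably expressing human or monkey receptor were detached with accutase. Cells were resuspended at 400 000 cells/mL in HBSS/20 mM HEPES/0.1% BSA/2 mM IBMX and exposed to peptide for 30 min at room temperature. cAMP was read by HTRF (665/620 nm) after 1 h lysis.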

[5] = Agonist activity at monkey glucagon receptor expressed in HEK293 cells assessed as cAMP accumulation after 30 mins by HTRF assay; format: cell-based, Macaca mulatta; procedure, shortened: as §1

Sequence of Glucagon-like peptide 1 receptor (P43220 whole entry): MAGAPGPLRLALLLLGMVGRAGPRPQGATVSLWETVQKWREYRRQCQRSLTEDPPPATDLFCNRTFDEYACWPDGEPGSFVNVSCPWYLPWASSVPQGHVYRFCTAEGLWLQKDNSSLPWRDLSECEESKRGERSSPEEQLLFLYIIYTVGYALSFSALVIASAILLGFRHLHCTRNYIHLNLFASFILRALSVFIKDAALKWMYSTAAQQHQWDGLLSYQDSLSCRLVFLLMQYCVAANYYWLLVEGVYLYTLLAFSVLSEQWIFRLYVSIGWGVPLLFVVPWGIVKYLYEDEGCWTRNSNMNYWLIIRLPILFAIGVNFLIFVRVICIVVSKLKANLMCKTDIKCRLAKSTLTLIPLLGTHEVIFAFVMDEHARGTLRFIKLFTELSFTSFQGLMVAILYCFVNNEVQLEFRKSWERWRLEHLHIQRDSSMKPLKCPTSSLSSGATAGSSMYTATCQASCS
Sequence of Glucagon receptor (P47871 whole entry): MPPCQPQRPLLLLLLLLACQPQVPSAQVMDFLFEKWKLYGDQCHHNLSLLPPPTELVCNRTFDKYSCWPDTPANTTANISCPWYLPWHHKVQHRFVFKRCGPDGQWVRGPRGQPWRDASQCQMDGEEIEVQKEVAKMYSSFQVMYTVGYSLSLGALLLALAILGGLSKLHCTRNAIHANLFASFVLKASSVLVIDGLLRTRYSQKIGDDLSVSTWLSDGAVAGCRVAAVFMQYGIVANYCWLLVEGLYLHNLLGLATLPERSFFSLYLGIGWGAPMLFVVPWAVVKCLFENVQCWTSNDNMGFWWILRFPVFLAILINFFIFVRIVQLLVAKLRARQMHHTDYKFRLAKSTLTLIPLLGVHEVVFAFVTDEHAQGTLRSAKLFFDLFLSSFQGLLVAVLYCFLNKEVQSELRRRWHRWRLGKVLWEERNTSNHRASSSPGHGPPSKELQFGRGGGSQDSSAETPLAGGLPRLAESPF

Molecule	EC50 [1]	EC50 [2]	EC50 [3]	EC50 ([4]; Macaca mulatta, HEK293, 0.5 h)	EC50 ([5]; Macaca mulatta, HEK293, 0.5 h)	EC50 ([4]; hek293)	EC50 ([5]; hek293)
CCCCCCCCCCCCCCCCC(=O)N[C@@H](CCC(=O)NCCCC[C@H](NC(=O)[C@H](CCC(N)=O)NC(=O)[C@H](CCCCN)NC(=O)[C@H](CO)NC(=O)[C@H](CC(C)C)NC(=O)[C@H](CC(=O)O)NC(=O)[C@H](CO)NC(=O)[C@@H](NC(=O)[C@H](Cc1ccccc1)NC(=O)[C@@H](NC(=O)CNC(=O)[C@H](CCC(N)=O)NC(=O)[C@H](CO)NC(=O)[C@@H](N)Cc1cnc[nH]1)[C@@H](C)O)[C@@H](C)O)C(=O)N[C@@H](CC(=O)O)C(=O)N[C@@H](CO)C(=O)N[C@@H](CCCNC(=N)N)C(=O)N[C@@H](CCCNC(=N)N)C(=O)N[C@@H](C)C(=O)N[C@@H](CCC(N)=O)C(=O)N[C@@H](CC(=O)O)C(=O)N[C@@H](Cc1ccccc1)C(=O)N[C@H](C(=O)N[C@@H](CCC(=O)O)C(=O)N[C@@H](Cc1c[nH]c2ccccc12)C(=O)N[C@@H](CC(C)C)C(=O)N[C@@H](CCCCN)C(=O)N[C@@H](CC(N)=O)C(=O)NCC(=O)NCC(=O)N1CCC[C@H]1C(=O)N[C@@H](CO)C(=O)N[C@@H](CO)C(=O)NCC(=O)N[C@@H](C)C(=O)N1CCC[C@H]1C(=O)N1CCC[C@H]1C(=O)N1CCC[C@H]1C(=O)N[C@@H](CO)C(=O)O)[C@@H](C)CC)C(=O)O	1.21 nM	3.9 pM	0.7 pM	–	–	–	–
CC[C@H](C)[C@H](NC(=O)[C@H](Cc1ccccc1)NC(=O)[C@H](CCC(=O)O)NC(=O)[C@H](CCCCN)NC(=O)[C@H](C)NC(=O)[C@H](C)NC(=O)[C@H](CCC(N)=O)NC(=O)CNC(=O)[C@H](CCC(=O)O)NC(=O)[C@H](CC(C)C)NC(=O)[C@H](Cc1ccc(O)cc1)NC(=O)[C@H](CO)NC(=O)[C@H](CO)NC(=O)[C@@H](NC(=O)[C@H](CC(=O)O)NC(=O)[C@H](CO)NC(=O)[C@@H](NC(=O)[C@H](Cc1ccccc1)NC(=O)[C@@H](NC(=O)CNC(=O)[C@H](CCC(=O)O)NC(=O)[C@H](C)NC(=O)[C@@H](N)Cc1cnc[nH]1)[C@@H](C)O)[C@@H](C)O)C(C)C)C(=O)N[C@@H](C)C(=O)N[C@@H](Cc1c[nH]c2ccccc12)C(=O)N[C@@H](CC(C)C)C(=O)N[C@H](C(=O)N[C@@H](CCCCN)C(=O)NCC(=O)N[C@@H](CCCNC(=N)N)C(=O)O)C(C)C	> 100000 nM	–	–	> 100 µM	> 100000 nM	–	–
CCCCCCCCCCCCCCCCC(=O)N[C@@H](CCC(=O)N[C@@H](CCC(=O)NCCCC[C@H](NC(=O)[C@H](CCC(N)=O)NC(=O)[C@H](CCCCN)NC(=O)[C@H](CO)NC(=O)[C@H](CC(C)C)NC(=O)[C@H](CC(=O)O)NC(=O)[C@H](CO)NC(=O)[C@@H](NC(=O)[C@H](Cc1ccccc1)NC(=O)[C@@H](NC(=O)CNC(=O)[C@H](CCC(N)=O)NC(=O)C(C)(C)NC(=O)[C@@H](N)Cc1cnc[nH]1)[C@@H](C)O)[C@@H](C)O)C(=O)N[C@@H](CC(=O)O)C(=O)N[C@@H](CCC(=O)O)C(=O)N[C@@H](CCC(N)=O)C(=O)N[C@@H](CCCNC(=N)N)C(=O)N[C@@H](C)C(=O)N[C@@H](CCCCN)C(=O)N[C@@H](CC(C)C)C(=O)N[C@@H](Cc1ccccc1)C(=O)N[C@H](C(=O)N[C@@H](CCC(=O)O)C(=O)N[C@@H](Cc1c[nH]c2ccccc12)C(=O)N[C@@H](CC(C)C)C(=O)N[C@@H](CC(C)C)C(=O)N[C@@H](C)C(=O)NCC(=O)NCC(=O)N1CCC[C@H]1C(=O)N[C@@H](CO)C(=O)N[C@@H](CO)C(=O)NCC(=O)N[C@@H](C)C(=O)N1CCC[C@H]1C(=O)N1CCC[C@H]1C(=O)N1CCC[C@H]1C(=O)N[C@@H](CO)C(N)=O)[C@@H](C)CC)C(=O)O)C(=O)O	0.189 nM	4.8 pM	1.6 pM	–	–	–	–
CCCCCCCCCCCCCCCCCCC(=O)N[C@@H](CCC(=O)NCCCC[C@H](NC(=O)[C@H](CCC(N)=O)NC(=O)[C@H](CCCCN)NC(=O)[C@H](CO)NC(=O)[C@H](CC(C)C)NC(=O)[C@H](CC(=O)O)NC(=O)[C@H](CO)NC(=O)[C@@H](NC(=O)[C@H](Cc1ccccc1)NC(=O)[C@@H](NC(=O)CNC(=O)[C@H](CCC(N)=O)NC(=O)C(C)(C)NC(=O)[C@@H](N)Cc1cnc[nH]1)[C@@H](C)O)[C@@H](C)O)C(=O)N[C@@H](CC(=O)O)C(=O)N[C@@H](CCC(=O)O)C(=O)N[C@@H](CCC(N)=O)C(=O)N[C@@H](CCCNC(=N)N)C(=O)N[C@@H](C)C(=O)N[C@@H](CCCCN)C(=O)N[C@@H](CC(C)C)C(=O)N[C@@H](Cc1ccccc1)C(=O)N[C@H](C(=O)N[C@@H](CCC(=O)O)C(=O)N[C@@H](Cc1c[nH]c2ccccc12)C(=O)N[C@@H](CC(C)C)C(=O)N[C@@H](CCCCN)C(=O)N[C@@H](C)C(=O)NCC(=O)NCC(=O)N1CCC[C@H]1C(=O)N[C@@H](CO)C(=O)N[C@@H](CO)C(=O)NCC(=O)N[C@@H](C)C(=O)N1CCC[C@H]1C(=O)N1CCC[C@H]1C(=O)N1CCC[C@H]1C(=O)N[C@@H](CO)C(N)=O)[C@@H](C)CC)C(=O)O	0.0397 nM	2.5 pM	1.9 pM	–	–	–	–
GLUCAGON	–	–	–	–	–	> 100 µM	0.0015 nM
CCCCCCCCCCCCCCCCC(=O)N[C@@H](CCC(=O)N[C@@H](CCC(=O)NCCCC[C@H](NC(=O)[C@H](CCC(N)=O)NC(=O)[C@H](CCCCN)NC(=O)[C@H](CO)NC(=O)[C@H](CC(C)C)NC(=O)[C@H](CC(=O)O)NC(=O)[C@H](CO)NC(=O)[C@@H](NC(=O)[C@H](Cc1ccccc1)NC(=O)[C@@H](NC(=O)CNC(=O)[C@H](CCC(N)=O)NC(=O)C(C)(C)NC(=O)[C@@H](N)Cc1cnc[nH]1)[C@@H](C)O)[C@@H](C)O)C(=O)N[C@@H](CC(=O)O)C(=O)N[C@@H](CCC(=O)O)C(=O)N[C@@H](CCC(N)=O)C(=O)N[C@@H](CCCNC(=N)N)C(=O)N[C@@H](C)C(=O)N[C@@H](CCCCN)C(=O)N[C@@H](CC(C)C)C(=O)N[C@@H](Cc1ccccc1)C(=O)N[C@H](C(=O)N[C@@H](CCC(=O)O)C(=O)N[C@@H](Cc1c[nH]c2ccccc12)C(=O)N[C@@H](CC(C)C)C(=O)N[C@H](C(=O)N[C@@H](C)C(=O)NCC(=O)NCC(=O)N1CCC[C@H]1C(=O)N[C@@H](CO)C(=O)N[C@@H](CO)C(=O)NCC(=O)N[C@@H](C)C(=O)N1CCC[C@H]1C(=O)N1CCC[C@H]1C(=O)N1CCC[C@H]1C(=O)N[C@@H](CO)C(N)=O)[C@@H](C)CC)[C@@H](C)CC)C(=O)O)C(=O)O	0.0582 nM	5.3 pM	2.5 pM	–	–	–	–
CCCCCCCCCCCCCCCCC(=O)N[C@@H](CCC(=O)N[C@@H](CCC(=O)NCCCC[C@H](NC(=O)[C@H](CCC(N)=O)NC(=O)[C@H](CCCCN)NC(=O)[C@H](CO)NC(=O)[C@H](CC(C)C)NC(=O)[C@H](CC(=O)O)NC(=O)[C@H](CO)NC(=O)[C@@H](NC(=O)[C@H](Cc1ccccc1)NC(=O)[C@@H](NC(=O)CNC(=O)[C@H](CCC(N)=O)NC(=O)C(C)(C)NC(=O)[C@@H](N)Cc1cnc[nH]1)[C@@H](C)O)[C@@H](C)O)C(=O)N[C@@H](CC(=O)O)C(=O)N[C@@H](CCC(=O)O)C(=O)N[C@@H](CCC(N)=O)C(=O)N[C@@H](CCCNC(=N)N)C(=O)N[C@@H](C)C(=O)N[C@@H](CCCCN)C(=O)N[C@@H](CC(C)C)C(=O)N[C@@H](Cc1ccccc1)C(=O)N[C@H](C(=O)N[C@@H](CCC(=O)O)C(=O)N[C@@H](Cc1c[nH]c2ccccc12)C(=O)N[C@@H](CC(C)C)C(=O)N[C@@H](CCCCN)C(=O)N[C@@H](C)C(=O)NCC(=O)NCC(=O)N1CCC[C@H]1C(=O)N[C@@H](CO)C(=O)N[C@@H](CO)C(=O)NCC(=O)N[C@@H](C)C(=O)N1CCC[C@H]1C(=O)N1CCC[C@H]1C(=O)N1CCC[C@H]1C(=O)N[C@@H](CO)C(N)=O)[C@@H](C)CC)C(=O)O)C(=O)O	0.224 nM	2.2 pM	4.4 pM	–	–	–	–
